Laboratory results as given in ChEMBL document CHEMBL4334422, “Toxicities and beneficial protection of H2S donors based on nonsteroidal anti-inflammatory drugs” (Medchemcomm, 2019).
Calls of active or inactive are those of the source. No cut-off for these calls is given here.

Columns and labels:
H9c2 [1] = assay: Cytotoxicity against rat H9c2 cells assessed as reduction in cell viability at 10 to 80 uM incubated for 24 hrs; type: cell-based; settings: h9c2, 24 h
In short: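 Rat cardiac H9c2 cells were grown in DMEM with 10% FBS and penicillin/streptomycin at 37 °C and 5% CO₂. They were seeded at 5×10⁴ cells/mL and allowed to adhere for 8 h. Cells were exposed to 10, 40 or 80 µM compound for 24 h, and survival was compared with untreated cells.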

[2] = Toxicity in Wistar kyoto rat assessed as leukocyte count in blood at 0.01 mmol/kg, ip administered for 14 days (reference value: 6.88 10^9/L); type: organism-based; settings: in vivo, 336 h
In short: (§1)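 Normal WKY rats, 6 per group, received an intraperitoneal injection once daily for 14 consecutive days. The compound was dissolved in 10% 1,3-propanediol, and controls received an equal volume of vehicle. Urine was collected in metabolic cages during dosing. At the end, blood was drawn from the eyeball for haematology, and urinalysis values were compared with the vehicle group.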

[3] = Toxicity in Wistar kyoto rat assessed as urine pH at 0.01 mmol/kg, ip administered for 14 days (reference value: 8.4); type: organism-based; settings: in vivo, 336 h; in short: as §1
[4] = Toxicity in Wistar kyoto rat assessed as loose cytoplasm in kidney tissue at 10 mg/kg, ip administered for 14 days by H and E staining based assay; type: organism-based; settings: in vivo, 336 h
In short: (§2)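 WKY rats were dosed intraperitoneally at 10 mg/kg daily for 14 days, using the 10% 1,3-propanediol vehicle, with a vehicle control group. Liver and kidney were collected and fixed immediately in 4% glutaraldehyde. Sections were stained with haematoxylin and eosin and scored for structural change under light microscopy.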

[5] = Toxicity in Wistar kyoto rat assessed as swollen hepatocytes at 10 mg/kg, ip administered for 14 days by H and E staining based assay; type: organism-based; settings: in vivo, 336 h; in short: as §2
[6] = Toxicity in Wistar kyoto rat assessed as hemoglobin count in blood at 0.01 mmol/kg, ip administered for 14 days (reference value: 138 g/L); type: organism-based; settings: in vivo, 336 h
In short: (§3)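 Normal WKY rats (6 per group) received compound in 10% 1,3-propanediol intraperitoneally daily for 14 days. Controls received an equal volume of vehicle. Urine was collected in metabolic cages throughout dosing. At the end of dosing, blood was taken from the eyeball for haematology, and urine parameters were analysed.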

[7] = Toxicity in Wistar kyoto rat assessed as monocyte ratio in blood at 0.01 mmol/kg, ip administered for 14 days (reference value: 0.5%); type: organism-based; settings: in vivo, 336 h; in short: as §1
[8] = Toxicity in Wistar kyoto rat assessed as neutrophil ratio in blood at 0.01 mmol/kg, ip administered for 14 days (reference value: 54.7%); type: organism-based; settings: in vivo, 336 h; in short: as §1
[9] = Toxicity in Wistar kyoto rat assessed as Vc in urine at 0.01 mmol/kg, ip administered for 14 days; type: organism-based; settings: in vivo, 336 h; in short: as §3
[10] = Toxicity in Wistar kyoto rat assessed as ketone body level in urine at 0.01 mmol/kg, ip administered for 14 days (reference value: 4 umol/L); type: organism-based; settings: in vivo, 336 h; in short: as §1
[11] = Toxicity in Wistar kyoto rat assessed as leukocyte in urine at 0.01 mmol/kg, ip administered for 14 days (reference value: 10 ca cells/uL); type: organism-based; settings: in vivo, 336 h; in short: as §1
[12] = Toxicity in Wistar kyoto rat assessed as basophilic ratio in blood at 0.01 mmol/kg, ip administered for 14 days (reference value: 2.2%); type: organism-based; settings: in vivo, 336 h; in short: as §3
H9c2 [13] = assay: Cytoprotective activity against H2O2-induced toxicity in rat H9c2 cells assessed as increase in cell viability at 10 to 80 uM pretreated with compound followed by H2O2 addition and measured after 8 hrs relative to control; type: functional
In short: (§4)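 H9c2 cells were injured with H₂O₂ (400 µM) for 1, 4 or 8 h to give light, medium and heavy damage, in the presence of compound at 10–80 µM. Acetaminophen or ibuprofen served as controls. Viability was measured as mean ± SD of three experiments. SOD and MDA contents were measured as mean ± SD of four experiments. Morphology was assessed by Giemsa staining under light microscopy.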

[14] = Half life of compound in pH 7.4 phosphate buffer at 40 mM in presence of TECP or cysteine by methylene blue dye based UV-Vis spectrophotometric method; type: physicochemical; settings: phosphate buffer with TECP or cysteine
In short: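 A 40 mM compound solution in pH 7.4 phosphate buffer was mixed with TECP or L-cysteine (1.0 mM) as promoter. Aliquots were mixed with methylene blue reagent, and after 20 min absorbance was read at 670 nm. H₂S was quantified against a Na₂S standard curve, and concentration-versus-time release curves were plotted to give half-lives.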

H9c2 [15] = assay: Cytoprotective activity against H2O2-induced toxicity in rat H9c2 cells assessed as increase in SOD level at 10 to 80 uM pretreated with compound followed by H2O2 addition and measured after 8 hrs; type: functional, cell-based; in short: as §4
H9c2 [16] = assay: Cytoprotective activity against H2O2-induced toxicity in rat H9c2 cells assessed as decrease in MDA level pretreated with compound followed by H2O2 addition and measured after 8 hrs; type: functional, cell-based; in short: as §4
[17] = Toxicity in Wistar kyoto rat assessed as nitrite level in urine at 0.01 mmol/kg, ip administered for 14 days; type: organism-based; settings: in vivo, 336 h; in short: as §1
[18] = Toxicity in Wistar kyoto rat assessed as proportion in urine at 0.01 mmol/kg, ip administered for 14 days (reference value: 1.01); type: organism-based; settings: in vivo, 336 h; in short: as §1
[19] = Toxicity in Wistar kyoto rat assessed as bilirubin level in urine at 0.01 mmol/kg, ip administered for 14 days (reference value: 10 umol/L); type: organism-based; settings: in vivo, 336 h; in short: as §3
H9c2 [20] = assay: Cytoprotective activity against H2O2-induced toxicity in rat H9c2 cells assessed as increase in cell viability pretreated with compound followed by H2O2 addition and measured after 1 hrs relative to control; type: functional; in short: as §4
[21] = Toxicity in Wistar kyoto rat assessed as red blood cell count in blood at 0.01 mmol/kg, ip administered for 14 days (reference value: 6.83 10^12/L); type: organism-based; settings: in vivo, 336 h; in short: as §1
[22] = Toxicity in Wistar kyoto rat assessed as protein level in urine at 0.01 mmol/kg, ip administered for 14 days (Rvb =0 g/L); type: organism-based; settings: in vivo, 336 h; in short: as §1
[23] = Toxicity in Wistar kyoto rat assessed as lymphocyte ratio in blood at 0.01 mmol/kg, ip administered for 14 days (reference value: 42.1%); type: organism-based; settings: in vivo, 336 h; in short: as §1
[24] = Toxicity in Wistar kyoto rat assessed as urobilinogen level in urine at 0.01 mmol/kg, ip administered for 14 days (reference value: 1 umol/L); type: organism-based; settings: in vivo, 336 h; in short: as §1
[25] = Toxicity in Wistar kyoto rat assessed as eosinophil ratio in blood at 0.01 mmol/kg, ip administered for 14 days (reference value: 1.8%); type: organism-based; settings: in vivo, 336 h; in short: as §3
[26] = Toxicity in Wistar kyoto rat assessed as occult blood cells level in urine at 0.01 mmol/kg, ip administered for 14 days (reference value: 10 /uL); type: organism-based; settings: in vivo, 336 h; in short: as §1
[27] = Toxicity in Wistar kyoto rat assessed as platelet count in blood at 0.01 mmol/kg, ip administered for 14 days (reference value: 670 10^9/L); type: organism-based; settings: in vivo, 336 h; in short: as §1
H9c2 [28] = assay: Cytoprotective activity against H2O2-induced toxicity in rat H9c2 cells assessed as increase in cell viability at 80 uM pretreated with compound followed by H2O2 addition and measured after 1 hrs relative to control; type: functional; in short: as §4
[29] = Toxicity in Wistar kyoto rat assessed as glucose in urine at 0.01 mmol/kg, ip administered for 14 days; type: organism-based; settings: in vivo, 336 h; in short: as §3

Compound	Activity (H9c2 [1])	Activity [2] [×10⁹ /L]	pH [3]	Activity [6] [g/L]	Activity [7] [%]	Activity [8] [%]	Activity [9]	Activity [10]	Activity [11]	Activity [12] [%]	Activity (H9c2 [13]) [%]	half-life at 40000 µM [14] [min]	Activity (H9c2 [15])	Activity (H9c2 [16])	Activity [17]	Ratio [18]	Activity [19] [µmol/L]	Activity (H9c2 [20])	Activity [21] [×10¹² /L]	Activity [22] [g/L]	further results
CC(C)Cc1ccc(C(C)C(=O)Oc2ccc(-c3cc(=S)ss3)cc2)cc1 (stereo not given)	Non-Toxic	3.27	7.5	136	0.9	35.9	Non-Toxic	500 µmol/L	500 µL⁻¹	0.2	< 5	1.4	Active	Dose-dependent effect	Toxic	1.005	50	Dose-dependent effect	5.9	3	Activity [4]: Toxic; Activity [5]: Toxic; Activity [23]: 60.4%; Activity [24]: 66 µmol/L; Activity [25]: 2.6%; Activity [26]: Non-Toxic; Activity [27]: 114 ×10⁹ /L; Activity (H9c2 [28]): 9.4%; Activity [29]: Non-Toxic
CC(C)Cc1ccc(C(C)C(=O)Oc2ccc(C(N)=S)cc2)cc1 (stereo not given)	Non-Toxic	1.72	7.5	119	1.8	44.4	Non-Toxic	Non-Toxic	70 µL⁻¹	0	< 5	20.1	Active	Dose-dependent effect	Non-Toxic	1.005	17	Dose-dependent effect	5.5	3	Activity [4]: Toxic; Activity [5]: Toxic; Activity [23]: 52.8%; Activity [24]: 16 µmol/L; Activity [25]: 1%; Activity [26]: Non-Toxic; Activity [27]: 161 ×10⁹ /L; Activity (H9c2 [28]): 11.9%; Activity [29]: Non-Toxic
CC(=O)Nc1ccc(OC(=O)CCCCC2CCSS2)cc1 (stereo not given)	Non-Toxic	2.89	7.5	135	1.3	31.7	Non-Toxic	4000 µmol/L	Non-Toxic	0.2	8.6	14.1	Active	Dose-dependent effect	Non-Toxic	1.005	12	Dose-dependent effect	6.08	3.2	Activity [23]: 64.2%; Activity [24]: 3.3 µmol/L; Activity [25]: 2.6%; Activity [26]: 80 µL⁻¹; Activity [27]: 194 ×10⁹ /L; Activity (H9c2 [28]): 13.3%; Activity [29]: Non-Toxic
